Data on 6 compounds can be found in paper PMC5934316 (Oncogene, 2018).

In data set [1] the test system is STAT3-dependent luciferase reporter. Briefly: STAT3-dependent luciferase reporter assay. The class given is cell-based, human. The following applies: for STAT3-dependent luciferase expression: MDA-MB-231 cells, Figure 1B. Put shortly: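 MDA-MB-231 cells stably carrying a STAT3-dependent luciferase reporter were treated with DMSO or test compound. Dose-response used graded concentrations; the time course used 2 μM for varying times. Luciferase activity was then measured with a commercial kit. Experiments were run at least three times.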

In the next data set the target is JAK2 (Homo sapiens, UniProt O60674). Briefly: Western blot of JAK2 Tyr1007/1008 phosphorylation in MDA-MB-231 cells. The class given is cell-based. In outline: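 MDA-MB-231 cells were treated with test compound, and lysates were analysed by SDS-PAGE/PVDF Western blot. Blots were probed for total and Tyr1007/1008-phosphorylated JAK2, detected with HRP secondaries and ECL on film.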

For data set [2], the system named is MDA-MB-231. Briefly: MTT survival assay. The class given is cell-based. The following applies: Homo sapiens, read-out: IC50, survival. In outline: (§1)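 Breast cancer lines were cultured in DMEM + 10% FBS at 37 °C, 5% CO2. Cells were seeded at 3–4×10^3 per well in 96-well plates and treated with graded test-compound concentrations for 48 or 72 h. Viable cells were then measured by MTT. Experiments were run at least three times.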

The test system of the next data set is breast cancer cells. Briefly: MTT survival assay, summary over breast cancer cells. Format: cell-based. The settings on record: Homo sapiens, 72 h, read-out: IC50 for breast cancer cells. In outline:
as §1

A short description of data set [3]: Body weight in xenograft study. The class given is in vivo, mice. In outline: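 MDA-MB-231 tumour pieces (~1.5 mm) from a donor xenograft were implanted s.c. in the left flank of 4–6-week-old female Balb/c nude mice. At ~100 mm3, mice were randomised (5/group) to vehicle, 10 or 40 mg/kg test compound, or 0.6 mg/kg vincristine. Dosing was IP every 3 days for 18 days, with body weight recorded every 3 days.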

The subject of the next data set is recombinant STAT3. As to the kind of experiment: Pull-down assay with immobilized BMA097, purified recombinant STAT3 proteins. The class given is binding. The following applies: silver staining. Put shortly:
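Purified recombinant STAT3 deletion proteins were mixed with test compound immobilised on CNBr-activated Sepharose 4B, after milk blocking in Tris-HCl pH 8.0/KCl/NP-40 binding buffer. Pulled-down material was separated by SDS-PAGE and detected by silver staining or STAT3 Western blot.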

Data set [4] deals with T1, STAT3 (Homo sapiens, UniProt P40763). The class given is cell-based. Put shortly:
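In MDA-MB-231 cells, constitutive pSTAT3 was assessed after graded doses for 24 h or 2 μM over time, with actin as loading control. For IL-6 induction, serum-starved cells were pretreated, then given IL-6. Localisation after 24 h used methanol/acetone-fixed, Triton-permeabilised cells stained for (p)STAT3 with Alexa555 secondary and DAPI (confocal), or fractionation with histone/actin markers. Dimers were resolved by non-denaturing PAGE and Western blot.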

Data set [5] relates to STAT3 target genes, cyclin D1 and Bcl-xL. As to the kind of experiment: Real-time RT-PCR and Western blot of STAT3 target genes in MDA-MB-231 cells. The class given is cell-based, human. The settings on record: mRNA by real-time RT-PCR and protein by Western blot. In outline: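 MDA-MB-231 cells were treated with graded test-compound concentrations. Cyclin D1, Bcl-xL and STAT3 mRNAs were measured by SYBR Green real-time RT-PCR and quantified by 2ΔΔCt against GAPDH (n=3). For protein, cells were treated for 24 h, then analysed by SDS-PAGE/PVDF Western blot with HRP secondaries and ECL on film, using actin as loading control.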

The subject of the next data set is MDA-MB-231 xenografts. As to the kind of experiment: In-vivo efficacy, xenograft tumors. Further details: species or system mice. Put shortly: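 Donor xenograft: 1×10^7 MDA-MB-231 cells injected s.c. into a 5-week-old female Balb/c nude mouse and grown 2 weeks. ~1.5-mm pieces were implanted s.c. in 4–6-week-old female nude mice. At ~100 mm3, five mice per group received vehicle, test compound or vincristine 0.6 mg/kg IP every 3 days for 18 days. Tumour volume was measured blinded every 3 days. IHC covered total/Tyr705-phosphorylated STAT3 and cleaved caspase 3.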

The next data set deals with MDA-MB-468. As to the kind of experiment: MTT survival assay. The class given is cell-based. The settings on record: Homo sapiens, read-out: IC50, survival. In outline: as §1
Data set [6] concerns MCF7. As to the kind of experiment: MTT survival assay. Format: cell-based. The settings on record: Homo sapiens, read-out: IC50, survival. In outline: as §1
A short description of another data set: MTT survival assay. The class given is cell-based. The settings on record: human, MCF10A cells, IC50, cytotoxicity.
The subject of data set [7] is MCF7. As to the kind of experiment: Annexin V-FITC/PI apoptosis assay. Format: cell-based, human. In outline: (§2)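 Cells grown in DMEM with 10% FBS at 37 °C, 5% CO2. Seeded at 3×10^5 cells/well in 6-well plates and exposed to test compound for 24 h. Stained with annexin V-FITC and propidium iodide and analysed by flow cytometry. Annexin V+/PI− plus double-positive cells were counted as apoptotic. Experiments were run at least three times.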

The subject of data set [8] is MDA-MB-231 and MCF-7 cells. As to the kind of experiment: JC-1 mitochondrial membrane potential assay. The settings on record: JC-1, 24 hours, both cell lines. The class given is cell-based, human. In outline: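 MDA-MB-231 and MCF-7 cells were exposed to graded test-compound concentrations for 24 h. They were then stained with JC-1 (5 μg/mL) for 30 min at 37 °C, washed in PBS and analysed by flow cytometry. Δψm was taken as the ratio of red (aggregate) to green (monomer) fluorescence. Experiments were run at least three times.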

The target of data set [9] is T1, STAT3. Briefly: Pull-down assay with immobilized BMA097, MDA-MB-231 cell lysate. The class given is binding. In outline: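 Test compound was coupled to CNBr-activated Sepharose 4B and blocked with 10% milk in binding buffer (20 mM Tris-HCl pH 8.0, 150 mM KCl, 1 mM EDTA, 15% glycerol, 0.5% NP-40, 0.2 mM PMSF, protease inhibitors). Beads were mixed with MDA-MB-231 lysate. For competition, lysate was first incubated 30 min at 37 °C with DMSO, 400 μM free compound or an irrelevant compound. For elution, bound material was incubated 1 h with the same agents. Read-out was SDS-PAGE and STAT3 Western blot.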

Data set [10] has as its system MDA-MB-231. As to the kind of experiment: Annexin V-FITC/PI apoptosis assay. Format: cell-based, human. In outline: as §2

Like-named read-outs stand apart in the source and are kept apart here.

T1 sequence (P40763 whole entry): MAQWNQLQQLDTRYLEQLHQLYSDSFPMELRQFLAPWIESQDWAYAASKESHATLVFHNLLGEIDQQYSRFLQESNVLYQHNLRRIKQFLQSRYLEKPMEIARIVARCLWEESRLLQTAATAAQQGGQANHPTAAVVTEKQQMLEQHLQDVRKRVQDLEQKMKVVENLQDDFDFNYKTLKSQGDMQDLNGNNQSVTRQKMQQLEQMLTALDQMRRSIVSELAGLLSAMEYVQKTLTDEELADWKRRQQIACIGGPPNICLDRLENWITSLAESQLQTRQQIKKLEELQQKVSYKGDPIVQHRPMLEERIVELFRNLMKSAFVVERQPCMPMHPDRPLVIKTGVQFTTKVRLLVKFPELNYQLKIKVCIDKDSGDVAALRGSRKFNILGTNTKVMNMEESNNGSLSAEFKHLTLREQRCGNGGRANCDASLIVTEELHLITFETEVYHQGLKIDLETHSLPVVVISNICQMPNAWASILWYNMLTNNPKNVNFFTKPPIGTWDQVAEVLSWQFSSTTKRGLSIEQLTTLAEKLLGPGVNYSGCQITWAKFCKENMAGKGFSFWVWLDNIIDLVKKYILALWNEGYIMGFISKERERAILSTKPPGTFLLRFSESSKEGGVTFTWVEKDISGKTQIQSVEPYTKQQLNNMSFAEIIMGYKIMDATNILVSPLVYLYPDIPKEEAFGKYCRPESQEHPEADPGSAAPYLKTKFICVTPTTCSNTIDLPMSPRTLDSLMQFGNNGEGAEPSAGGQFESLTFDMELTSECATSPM
Chain of JAK2 (O60674 whole entry): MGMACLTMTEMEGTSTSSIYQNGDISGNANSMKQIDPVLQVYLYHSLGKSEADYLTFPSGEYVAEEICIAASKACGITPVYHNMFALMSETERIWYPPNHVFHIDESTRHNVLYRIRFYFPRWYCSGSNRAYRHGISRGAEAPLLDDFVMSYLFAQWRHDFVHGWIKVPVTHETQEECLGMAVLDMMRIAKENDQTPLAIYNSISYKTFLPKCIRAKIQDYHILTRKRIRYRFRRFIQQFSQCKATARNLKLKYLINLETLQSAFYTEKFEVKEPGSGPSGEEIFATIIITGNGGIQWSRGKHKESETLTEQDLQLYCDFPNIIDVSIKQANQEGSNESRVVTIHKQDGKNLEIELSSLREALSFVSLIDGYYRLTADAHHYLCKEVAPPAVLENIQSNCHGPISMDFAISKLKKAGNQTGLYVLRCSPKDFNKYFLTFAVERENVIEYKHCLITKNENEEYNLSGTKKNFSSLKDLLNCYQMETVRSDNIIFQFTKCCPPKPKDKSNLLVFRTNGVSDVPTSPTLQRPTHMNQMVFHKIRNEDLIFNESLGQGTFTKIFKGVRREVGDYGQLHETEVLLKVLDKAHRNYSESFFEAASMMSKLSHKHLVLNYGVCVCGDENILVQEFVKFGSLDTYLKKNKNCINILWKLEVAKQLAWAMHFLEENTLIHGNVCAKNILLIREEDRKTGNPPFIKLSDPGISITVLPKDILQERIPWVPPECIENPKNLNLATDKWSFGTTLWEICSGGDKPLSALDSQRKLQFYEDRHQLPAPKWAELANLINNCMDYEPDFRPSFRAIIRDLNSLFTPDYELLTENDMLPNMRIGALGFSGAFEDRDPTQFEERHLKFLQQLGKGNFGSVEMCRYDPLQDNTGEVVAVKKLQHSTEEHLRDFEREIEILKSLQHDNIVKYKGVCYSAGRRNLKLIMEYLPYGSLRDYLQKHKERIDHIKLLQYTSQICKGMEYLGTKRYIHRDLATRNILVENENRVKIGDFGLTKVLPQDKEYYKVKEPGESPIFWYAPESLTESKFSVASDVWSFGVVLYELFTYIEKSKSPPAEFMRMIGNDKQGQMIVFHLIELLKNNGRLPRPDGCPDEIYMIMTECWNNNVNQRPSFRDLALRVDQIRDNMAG

“N-hydroxy-2-(1-ethyl-1H-indol-3-yl)-3-(1-hydroxy-1H-indol-3-yl)maleimide [BMA127]”: the STAT3-dependent luciferase expression entry in [1] is on record as “least inhibition”.
Turning to `CCn1cc(C2=C(c3cn(CCC#N)c4ccccc34)C(=O)NC2=O)c2ccccc21` [BMA016, 2-(1-ethyl-1H-indol-3-yl)-3-[1-(2-cyanoethyl)-1H-indol-3-yl]maleimide], the STAT3-dependent luciferase expression entry in data set [1] is reported as “significantly inhibited”.
Still for that read-out and setting: with `CCn1cc(C2=C(c3cn(CCCCC#N)c4ccccc34)C(=O)N(CO)C2=O)c2ccccc21` [BMA088, N-hydroxymethyl-2-(1-ethyl-1H-indol-3-yl)-3-[1-(4-cyanobutyl)-1H-indol-3-yl] maleimide] the entry was “no inhibition”.
On to `CCn1cc(C2=C(c3cn(CCCC#N)c4ccccc34)C(=O)NC2=O)c2ccccc21` [BMA019, 2-(1-ethyl-1H-indol-3-yl)-3-[1-(3-cyanopropyl)-1H-indol-3-yl]maleimide], for which the STAT3-dependent luciferase expression result in data set [1] was “significantly inhibited”.
The same measure, in the same setting: next, `N#CCCCCn1cc(C2=C(c3cn(CCCCC#N)c4ccccc34)C(=O)NC2=O)c2ccccc21` [BMA100, 2,3-bis[1-(4-cyanobutyl)-1H-indol-3-yl] maleimide]: “significantly inhibited”.
Take `N#CCCCn1cc(C2=C(c3cn(CCCC#N)c4ccccc34)C(=O)NC2=O)c2ccccc21` [BMA097, 2,3-bis[1-(3-cyanopropyl)-1H-indol-3-yl]maleimide]: the “level of total JAK2” value on JAK2 is listed as “no effect”. The JAK2 phosphorylation/activation result on JAK2 (Tyr1007/1008) is “does not inhibit”. Also, the IC50 was 3.6 µM in the data set with MDA-MB-231 [2] (MDA-MB-231, 48 h); 0.9 µM in the data set with MDA-MB-231 [2] (MDA-MB-231, 72 h); 0.9 to 3.9 µM with breast cancer cells; approximately 1.8 µM in [1] (Homo sapiens, MDA-MB-231, read-out: IC50, inhibition of STAT3-dependent luciferase expression); 4 µM with MDA-MB-468 (MDA-MB-468, 48 h); 1.8 µM in the data set with MDA-MB-468 (MDA-MB-468, 72 h). The IC50 in the data set on MCF7 [6] (MCF7, 48 h) came out at 6.4 µM; in the data set on MCF7 [6] (MCF7, 72 h), 3.9 µM. Moreover, the STAT3-dependent luciferase expression result in [1] is listed as “significantly inhibited”. The “t1/2, inhibition of STAT3-dependent luciferase expression” value in data set [1] (re-synthesized BMA097, time course at 2 μM) is on record as ~ 16 hrs. For the same compound, in data set [3] (40 mg/kg), the “weight loss and apparent phenotypic changes in the mouse model” value was “lack of weight loss”. Besides, the “body weight reduction between the control and treatment groups” value in data set [3] (10 and 40 mg/kg IP) was “no significant differences”. Besides, the “pull-down of recombinant STAT3 lacking the TAD domain (ΔTAD-C)” value in the data set with recombinant STAT3 is “successfully pulled down”. Also, the “pull-down of recombinant STAT3 with further deletion of the SH2 domain (ΔSH2-C)” value with recombinant STAT3 was “abolished the binding”. Also, the “level of total STAT3” value on STAT3 [4] is reported as “little effect”. On STAT3 [4], the “phosphorylation of Ser727 of STAT3” value was “did not affect”. Moreover, the “phosphorylation of Tyr705 of STAT3” value at STAT3 [4] (constitutive, dose- and time-dependent) was “inhibits”. Also, the “nucleus-localized STAT3” value at STAT3 [4] (immunofluorescence and fractionation, 24 hrs) is recorded as “disappeared”. For the same compound, the STAT3 dimerization entry on STAT3 [4] (non-denaturing PAGE, dose- and time-dependent) is given as “inhibited”. Besides, the “IL-6-induced phosphorylation and activation of STAT3” value on STAT3 [4] (serum-starved MDA-MB-231 cells) was “reduced”. Further, in data set [5], the “expression of STAT3 target genes, cyclin D1 and Bcl-xL” value is given as “inhibited”. The “growth and final weight of MDA-MB-231 xenograft tumors” value in the data set on MDA-MB-231 xenografts (10 mg/kg IP every 3 days for 18 days) and with MDA-MB-231 xenografts (40 mg/kg IP every 3 days for 18 days) was “significantly reduced” throughout. In addition, in the data set with MDA-MB-231 xenografts (IHC staining), the “caspase 3 cleavage in xenograft tumors” value is listed as “induced”. Besides, in the data set with MDA-MB-231 xenografts (IHC staining, vs vehicle control), the “phosphorylated STAT3 in xenograft tumors” value is recorded as “reduced level”. In the data set “MTT survival assay” (48 hrs), this compound registered an IC50 at 48 h of 10.6 µM. In the data set “MTT survival assay” (72 hrs), this compound registered an IC50 at 72 h of 6.5 µM. Further, the “total annexin V-positive cells” value was 34.2% in the data set on MCF7 [7] (2 μM BMA097, 24 hrs); 48.1% with MCF7 [7] (4 μM BMA097, 24 hrs); 51.9% with MDA-MB-231 [10] (2 μM BMA097, 24 hrs); 63.8% with MDA-MB-231 [10] (4 μM BMA097, 24 hrs). Moreover, the “mitochondrial membrane potential (Δψm)” value in [8] is given as “induced Δψm loss”. Besides, the “STAT3 pull-down by BMA097-conjugated Sepharose” value at STAT3 [9] (lysate of MDA-MB-231 cells) is reported as “successfully pulled down STAT3”. Moreover, the “competition of STAT3 pulldown by excess free BMA097” value at STAT3 [9] (lysate pre-treated with 400 μM BMA097) was “completely inhibited”.
